Published values gathered from unrelated publications.
Lines come from different studies, so protocols differ.
Effect on: metabolic stability
Host: mouse
Matrix: liver microsomes

SMILES | concentration | pH | microsomal CLint
CCCCCCCCCCCCCCCC(=O)NCCOC(=O)C[C@@H](CN)CC(C)C | 1 µM | pH 7.4 | 14.6 µL/min/mg
CC1(C)NC(=O)N(c2cc(C(F)(F)F)c(F)cc2C#N)C1=O |  |  | < 7 µL/min/mg
Cc1[nH]c(C)c(S(=O)(=O)Nc2ccc(C(F)(F)F)c(Cl)c2)c1C(=O)N1CCC(F)(F)C1 |  |  | 59 µL/min/mg
CC1(C)NC(=O)N(c2cccc(C(F)(F)F)n2)C1=O |  |  | < 7 µL/min/mg
CC(C)(C)OC(=O)N1CCC(Oc2ccc3c(=O)c4c(F)cc(Cl)cc4[nH]c3c2)C1 (stereo not shown) | 1 µM | pH 7.4 | 16.7 µL/min/mg
CC(C)n1ncc2c(C(=O)NCC3(F)CNC3)cc(C3CC3)nc21 |  |  | 19.8 µL/min/mg
Cc1[nH]c(C)c(S(=O)(=O)Nc2ccc(C(F)(F)F)c(Cl)c2Cl)c1C(=O)N1CCC(F)(F)C1 |  |  | 15.7 µL/min/mg
CC(C)c1cc(C(=O)NCCN2CCCC2)c2cnn(C(C)C)c2n1 |  |  | 49.1 µL/min/mg
CCS(=O)(=O)N1CCC2(CC1)NC(=O)N(c1ccc(F)c(C(F)(F)F)c1)C2=O |  |  | < 7 µL/min/mg
O=c1c2c([nH]c3cc(OC(F)(F)F)ccc13)CCCC2 | 1 µM | pH 7.4 | 139 µL/min/mg
CC1(C(F)(F)F)NC(=O)N(c2ccc(F)c(C(F)(F)F)c2)C1=O (stereo not shown) |  |  | < 7 µL/min/mg
CCN(CC)CCCOc1ccc2c(=O)c3c([nH]c2c1)CCCC3 | 1 µM | pH 7.4 | 7.94 µL/min/mg
CC(C)n1ncc2c(C(=O)NCC(C)(C)N(C)C)cc(C3CC3)nc21 |  |  | 30.4 µL/min/mg
O=c1c2ccc(OCc3cccc(OC(F)(F)F)c3)cc2[nH]c2cc(F)cc(Cl)c12 | 1 µM | pH 7.4 | 7.26 µL/min/mg
CC1(C)NC(=O)N(c2ccc(F)c(CC(F)(F)F)c2)C1=O |  |  | < 7 µL/min/mg
O=c1c2c([nH]c3cc(OCc4ccc(OC(F)(F)F)cc4)ccc13)CCCC2 | 1 µM | pH 7.4 | 19.7 µL/min/mg
CCN(CC)CCNC(=O)c1c(C)[nH]c(/C=C2\C(=O)Nc3ccc(F)cc32)c1C |  |  | 41 µL/min/mg
CCCN(CCC)CCCOc1ccc2c(=O)c3c([nH]c2c1)CCCC3 | 1 µM | pH 7.4 | 34.1 µL/min/mg
CC(C)n1ncc2c(C(=O)NC(C)(C)CN)cc(C3CC3)nc21 |  |  | 19.1 µL/min/mg
